Source: PMC12977181 (Journal of natural products, 2025)
“Also recorded” adds a separate entry of the source. Read-outs that look alike come from different tables or passages of the source.

Experiments:
p-eIF2α = assay: Immunocytochemistry of p-eIF2α in primary mouse DRGs; format: cell-based; details: approximately 16 h, vs vehicle (0.01% DMSO)
Procedure, shortened: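 Primary mouse DRG neurons were cultured overnight in Neurobasal A, then exposed for ~16 h to test compounds (30–1000 nM) or 0.01% DMSO. Cells were formalin-fixed, blocked in 10% goat serum with 0.1% Triton X-100, and immunostained for p-eIF2α (Alexa 555) and peripherin (Alexa 488) with DAPI. p-eIF2α was quantified as mean gray intensity in peripherin-positive neurons. One-way ANOVA with Tukey's test; mean ± SEM.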

[1] = test system: mice with neuropathic pain; details: through σ2R/TMEM97; cited from earlier work
HEK293 cells [2] = assay: Cytotoxicity in HEK293 cells, resazurin reduction assay; format: cell-based; details: 24 h; for cell death at 30 μM: resazurin (Figure 7A); for LD50: 0.03-30 μM, logarithmic nonlinear regression curve (Figure 7B)
[3] = test system: primary mouse DRG neurons; assay: Functional calcium imaging in primary mouse DRG neurons; format: cell-based; details: 10 μM Ver E
Procedure, shortened: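 DRGs from an 18-week-old male Nestin-Cre × Cre-dependent GCaMP6f mouse were digested with papain (15 IU/mL) plus collagenase (2.25 mg/mL) at 37 °C for 20 min and plated at 450,000–500,000 cells/mL in Neurobasal A. Imaging ran 24 h later with FITC optics. Maximum fluorescence was taken during direct 10 μM exposure and during SOCE, against 0.1% DMSO vehicle. Unpaired two-tailed t tests; SEM; n = cells.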

[4] = test system: hiPSC-derived nociceptors; assay: Multiwell microelectrode array; format: cell-based, human
breast cancer cell lines = details: cited from earlier work
HEK293 cells [5] = details: cited from earlier work

OCCCN1CCC2CC1c1cc(-c3ccc(C(F)(F)F)cc3)ccc12 (stereo not shown) [FEM-1689, reference compound]
p-eIF2α expression (mean gray intensity), in words (p-eIF2α; FEM-1689 30 nM): marked reduction | analgesic effect, in words [1]: drives analgesic responses

C#CCCC[C@H]1OC(=O)[C@H](C(C)C)N(C)C(=O)[C@@H]2CCCN2C(=O)[C@H]([C@@H](C)CC)OC(=O)[C@H]([C@@H](C)CC)N(C)C(=O)[C@H]([C@@H](C)CC)NC(=O)[C@H]1C [Ver E, veraguamide E]
p-eIF2α levels (mean gray intensity), in words (p-eIF2α; Ver E 100 nM): No observable differences | p-eIF2α levels (mean gray intensity), in words (p-eIF2α; Ver E 1000 nM): No observable differences | cytotoxicity, in words (HEK293 cells [2]; 0.03 μM to 30 μM, resazurin): no evidence of cytotoxicity | cell death at 30 μM (HEK293 cells [2]): no cytotoxicity | LD50 (HEK293 cells [2]; resazurin): no detectable LD50 | Maximum fluorescence during the SOCE response (mean) ([3]; 0.1% DMSO, max ΔF/F0, after reintroduction of extracellular Ca2+, vehicle mean = 2.126, no significant difference): 1.929 | DRG excitability during coapplication with thapsigargin, in words ([3]; compared to thapsigargin alone, P < 0.01): significantly increased DRG excitability | SOCE response, in words ([3]; upon reintroduction of extracellular Ca2+): no significant change | neuronal activity at 24 h, in words ([4]; 30 μM, 37 °C, 24-h time point): returning to baseline | effect on activity at 42 °C (heat ramp 37 to 42 °C), in words ([4]; 42 °C, Ver E vs vehicle (DMSO)): no significant effect; also recorded: nonsignificant decrease

C[C@@H]1CC[C@@]2(OC1)O[C@H]1[C@@H](O)[C@H]3[C@@H]4CC[C@H]5C[C@@H](O[C@@H]6O[C@H](CO)[C@H](O[C@@H]7O[C@H](CO)[C@@H](O)[C@H](O[C@@H]8OC[C@@H](O)[C@H](O)[C@H]8O)[C@H]7O[C@@H]7O[C@H](CO)[C@H](O)[C@H](O[C@@H]8O[C@H](CO)[C@@H](O)[C@H](O)[C@H]8O)[C@H]7O)[C@H](O)[C@H]6O)[C@H](O)C[C@]5(C)[C@H]4CC[C@]3(C)[C@H]1[C@@H]2C [digitonin, reference compound]
cell death at 30 μM (HEK293 cells [2]): 100% | LD50 (HEK293 cells [2]; resazurin): 9.68 µM

veraguamide C
cytotoxicity, in words (breast cancer cell lines): mild cytotoxicity | cytotoxicity, in words (HEK293 cells [5]): nontoxic
